Experiment in all cases: inhibition of NOX2, NOX3, NOX4 ROS production, late-stage follow-up, selectivity assay for NOX1 inhibitor project, cell-based, HEK293 transfected, luminol chemiluminescence, powder samples (AID 2539)
For assay [1], the target named is NADPH oxidase 3 (Homo sapiens) (UniProt Q9HBY0). Conditions: HEK293 transfected NOX2/3/4, luminol ROS chemiluminescence; NOX3; at 10 µM; stronger effect = higher value. The procedure, abridged: (§1)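 Material: HEK/293 cells transfected with NOX2, NOX3 or NOX4 plus partner subunits; replication: each compound tested in triplicate; measured by: ROS chemiluminescence; doses: single compound dose of 10 µM; incubation: compounds added 16 h post-transfection, 2 h before probe; also added: luminol plus HRP probe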
Chain of NADPH oxidase 3 (Homo sapiens) (Q9HBY0 whole entry, looked up): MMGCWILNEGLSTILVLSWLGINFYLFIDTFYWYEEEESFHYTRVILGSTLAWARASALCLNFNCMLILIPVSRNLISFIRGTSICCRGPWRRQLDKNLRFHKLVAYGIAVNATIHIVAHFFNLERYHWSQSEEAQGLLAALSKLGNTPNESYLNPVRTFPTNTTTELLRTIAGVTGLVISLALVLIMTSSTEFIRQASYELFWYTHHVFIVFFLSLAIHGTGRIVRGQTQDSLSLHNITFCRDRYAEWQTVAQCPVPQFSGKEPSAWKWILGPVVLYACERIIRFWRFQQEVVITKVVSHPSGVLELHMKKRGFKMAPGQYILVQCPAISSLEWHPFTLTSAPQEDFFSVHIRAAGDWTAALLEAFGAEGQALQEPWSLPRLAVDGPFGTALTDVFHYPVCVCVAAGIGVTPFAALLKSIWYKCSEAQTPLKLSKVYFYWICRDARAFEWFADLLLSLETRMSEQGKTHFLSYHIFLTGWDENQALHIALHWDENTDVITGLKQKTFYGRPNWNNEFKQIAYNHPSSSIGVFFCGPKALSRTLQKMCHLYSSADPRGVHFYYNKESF

In assay [2] the target is NADPH oxidase 2 (Homo sapiens) (UniProt P04839). To be noted: HEK293 transfected NOX2/3/4, luminol ROS chemiluminescence; NOX2; at 10 µM; stronger effect = higher value. The procedure, abridged: as §1
Chain of NADPH oxidase 2 (Homo sapiens) (P04839 whole entry, looked up): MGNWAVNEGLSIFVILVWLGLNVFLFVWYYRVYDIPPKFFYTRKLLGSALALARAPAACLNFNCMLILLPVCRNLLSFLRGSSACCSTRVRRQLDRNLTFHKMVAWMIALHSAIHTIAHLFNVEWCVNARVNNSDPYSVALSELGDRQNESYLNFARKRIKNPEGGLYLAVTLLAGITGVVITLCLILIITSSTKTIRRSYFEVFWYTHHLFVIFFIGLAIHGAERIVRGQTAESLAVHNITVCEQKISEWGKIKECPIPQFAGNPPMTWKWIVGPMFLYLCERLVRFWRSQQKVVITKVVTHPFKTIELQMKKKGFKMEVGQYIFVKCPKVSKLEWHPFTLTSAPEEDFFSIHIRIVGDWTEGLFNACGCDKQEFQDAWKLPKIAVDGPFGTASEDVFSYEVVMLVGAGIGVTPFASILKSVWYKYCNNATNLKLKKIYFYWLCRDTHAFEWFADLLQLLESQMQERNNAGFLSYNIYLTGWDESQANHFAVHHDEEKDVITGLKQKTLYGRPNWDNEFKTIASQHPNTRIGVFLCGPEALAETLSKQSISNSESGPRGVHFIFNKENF
Assay [3] deals with NADPH oxidase 4 (Homo sapiens) (UniProt Q9NPH5). Conditions: HEK293 transfected NOX2/3/4, luminol ROS chemiluminescence; NOX4; at 10 µM; stronger effect = higher value. The procedure, abridged: as §1
Chain of NADPH oxidase 4 (Homo sapiens) (Q9NPH5 whole entry, looked up): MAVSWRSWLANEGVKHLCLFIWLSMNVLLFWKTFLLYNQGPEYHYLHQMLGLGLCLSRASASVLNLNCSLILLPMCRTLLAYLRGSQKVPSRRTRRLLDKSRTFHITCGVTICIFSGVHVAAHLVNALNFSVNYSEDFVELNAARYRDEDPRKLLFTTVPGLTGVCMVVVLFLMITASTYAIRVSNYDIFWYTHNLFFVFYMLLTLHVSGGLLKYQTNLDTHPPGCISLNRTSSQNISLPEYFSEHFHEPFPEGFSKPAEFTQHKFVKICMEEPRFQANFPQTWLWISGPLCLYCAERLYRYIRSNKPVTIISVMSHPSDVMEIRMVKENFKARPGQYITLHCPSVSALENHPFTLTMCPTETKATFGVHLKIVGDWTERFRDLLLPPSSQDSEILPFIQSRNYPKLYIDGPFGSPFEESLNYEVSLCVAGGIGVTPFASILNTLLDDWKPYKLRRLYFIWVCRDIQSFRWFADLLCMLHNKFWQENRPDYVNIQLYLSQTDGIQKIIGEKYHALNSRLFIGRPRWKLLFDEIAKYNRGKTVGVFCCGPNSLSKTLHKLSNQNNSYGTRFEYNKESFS

Activity calls are given as the source filed them.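 Rule for the calls: active = at least 50% inhibition of the cell reactive oxygen species light signal; inactive = the rest.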

In the case of `c1ccc2c(c1)Nc1nc3ccccc3nc1N2`, the values for the inhibition in assay [1], in assay [2] and in assay [3] were -24% (inactive), 2% (inactive) and -24% (inactive), respectively.

`CN(C)c1ccc(NC(=O)Nc2ccc(OCc3ccccc3)cc2)cc1`: the results for the inhibition in assay [1], in assay [2] and in assay [3] were 52%, 32% (inactive) and 52%, respectively.

Take `FC(F)(F)c1ccc2c(c1)Nc1ccccc1S2`: the inhibition was 10% (inactive) in assay [1], 20% (inactive) in assay [2] and 10% (inactive) in assay [3].

As for `Cc1cc(Cl)ccc1NC(=S)NNC(=S)Nc1ccc(F)cc1`, the values for the inhibition in assay [1], in assay [2] and in assay [3] were 25% (inactive), 6% (inactive) and 25% (inactive), respectively.

Turning to `CN(C)c1ccc(/C=N/Nc2c(Cl)cncc2Cl)cc1`, the inhibition in assay [1] was 3% (inactive); in assay [2], 19% (inactive); in assay [3], 3% (inactive).

`O=C(Oc1ccccc1N1CCCCC1)c1sc2ccccc2c1Cl`: the inhibition in assay [1] was 3% (inactive); in assay [2] it was -3% (inactive); in assay [3], 3% (inactive).

As for `COc1cc(-c2nc(-c3ccccc3)c(-c3ccccc3)[nH]2)ccc1O`, the inhibition was 61% in assay [1], -7% (inactive) in assay [2] and 61% in assay [3].

A word on the inhibition: it is the relative decrease from the control value, in per cent.

The values above are taken from PubChem BioAssay AID2539 (The Scripps Research Institute Molecular Screening Center, 2010).
